Bioassay records deposited in PubChem by The Scripps Research Institute Molecular Screening Center.
An excerpt weighted towards active compounds, which were near 1.8% of everything screened.
CHRM4 agonist = human M4 muscarinic receptor agonists, primary screen, CHO-K1 cells, Fluo-8 calcium fluorescence; 360,000 tested, 0.14% active; activation, % at 3 µM; Muscarinic acetylcholine receptor M4 (Homo sapiens), P08173; CHO-K1 hM4/Gqi5; vehicle 0%, full acetylcholine response 100%;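 active = activation above the run mean over all test wells plus 3 SD, cut at about 32% in these data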;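 also: peak over basal fluorescence ratio per well then scaled between controls; 0% = DMSO wells and 100% = acetylcholine at EC100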
Target sequence (P08173 whole entry, looked up): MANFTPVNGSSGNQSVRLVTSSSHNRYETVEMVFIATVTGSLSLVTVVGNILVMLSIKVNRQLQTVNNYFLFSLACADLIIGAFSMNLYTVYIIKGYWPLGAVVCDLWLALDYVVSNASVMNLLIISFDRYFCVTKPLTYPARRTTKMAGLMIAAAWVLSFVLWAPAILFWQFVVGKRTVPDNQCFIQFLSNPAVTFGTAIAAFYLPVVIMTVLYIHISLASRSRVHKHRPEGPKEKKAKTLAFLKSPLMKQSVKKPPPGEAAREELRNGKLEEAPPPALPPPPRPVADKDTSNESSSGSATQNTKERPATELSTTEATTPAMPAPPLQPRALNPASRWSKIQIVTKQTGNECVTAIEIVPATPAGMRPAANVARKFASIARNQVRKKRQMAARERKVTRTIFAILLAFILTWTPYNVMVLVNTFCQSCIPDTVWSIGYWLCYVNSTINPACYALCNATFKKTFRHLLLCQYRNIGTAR
CHRM5 antagonist = human M5 muscarinic receptor antagonists, primary screen, CHO cells, Fluo-8 calcium fluorescence; Muscarinic acetylcholine receptor M5 (Homo sapiens), P08912; CHO-hM5 cells, ACh EC80; inhibition, % at 3 µM; 360,000 tested, 0.59% active; AID 624040, 2012;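 active = inhibition above a per-plate cutoff, the mean of that plate's test compounds plus 3 SD, cut at about 27% in these data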;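 also: 0% = acetylcholine EC80 with DMSO and 100% = DMSO without agonist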
CHRM4 PAM = human M4 muscarinic receptor positive allosteric modulators, primary screen, CHO-K1 cells, Fluo-8 calcium fluorescence; Muscarinic acetylcholine receptor M4 (Homo sapiens), P08173; CHO-K1 hM4/Gqi5, ACh EC20; 0% = ACh EC20, 100% = maximal ACh; activation, % at 3 µM; 360,000 tested, 0.4% active; AID 624126, 2012;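 active = activation above its plate's cutoff, the mean activation of sample wells plus 3 SD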
CHRM4 antagonist = human M4 muscarinic receptor antagonists, primary screen, CHO cells, Fluo-8 calcium fluorescence; 360,000 tested, 0.73% active; CHO-hM4 cells, ACh EC80; inhibition, % at 3 µM; Muscarinic acetylcholine receptor M4 (Homo sapiens), P08173; AID 624125, 2012;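 active = inhibition above its plate's cutoff, the mean inhibition of sample wells plus 3 SD, cut at about 27% in these data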;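 also: 0% = acetylcholine EC80 with DMSO and 100% = DMSO without agonist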
M5 ag = human M5 muscarinic receptor agonists, primary screen, CHO-K1 cells, Fluo-8 calcium fluorescence | activation, % at 3 µM | Muscarinic acetylcholine receptor M5 (Homo sapiens), P08912 | CHO-K1 hM5 cells; 0% DMSO wells, 100% maximal acetylcholine response | 360,000 tested, 0.19% active;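 active = activation above the run's mean over test compounds plus 3 SD, cut at about 23% in these data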;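 also: signal is peak over basal fluorescence ratio across the kinetic read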
CHRM5 PAM = human M5 muscarinic receptor positive allosteric modulators, primary screen, CHO-K1 cells, Fluo-8 calcium fluorescence | Muscarinic acetylcholine receptor M5 (Homo sapiens), P08912 | CHO-K1 hM5, ACh EC20 PAM; 0% = ACh EC20, 100% = ACh EC100 | activation, % at 3 µM | 360,000 tested, 0.3% active | AID 624038, 2012;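 active = activation above the run cutoff, the mean activation of all test compounds plus 3 SD, cut at about 18% in these data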
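Measured by: Fluo-8 calcium fluorescence; material: human M5 receptor in CHO-K1 cells; schedule: Post-acetylcholine fluorescence recording 140 s; benchmarks: low control EC20 acetylcholine (0%), high control EC100 acetylcholine (100%); read-out: Max/basal fluorescence ratio as % of EC20–EC100 ACh window; compound: single dose, 3 µM nominal final test concentration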
The depositor's hits bear a star.

SMILES	CHRM4 agonist	CHRM5 antagonist	CHRM4 PAM	CHRM4 antagonist	M5 ag	CHRM5 PAM
C#CC[N+](C)(C)CCCCCCCCCCCC	0	21	-15	53*	-8	-19
Cc1c(C(=O)NCc2ccc3c(c2)OCO3)oc2ccc(S(=O)(=O)N3CCCCC3)cc12	15	15	-27	27*	4	-19
O=C(Sc1cccc2cccnc12)c1ccccc1Br	4	27	-6	39*	-4	-2
O=C(O)/C=C/c1cn(-c2ccccc2)nc1-c1cccc([N+](=O)[O-])c1	0	-1	3	-3	-1	1
CN(C)c1cccc(C(=O)OCC(=O)NC2CCCC2)c1	0	-4	-2	-4	-2	0
COc1ccc(C)cc1S(=O)(=O)N(CC(=O)O)c1ccccc1	1	-4	-1	-4	-1	3
O=S(=O)(c1cc(Cl)ccc1Cl)N1CC2CCCN2c2ccc(C(F)(F)F)cc21 (configuration not stated)	-1	3	-24	45*	-5	-10
Cc1ccc2nc(-c3ccc(NC(=S)NC(=O)CC(C)C)cc3)sc2c1	0	-6	10	-1	0	-1
O=C(CSc1nc2ccccc2c(=O)n1Cc1ccco1)N1CCCCCC1	0	5	13	5	0	-4
CCOC(CNC(=O)c1ccc2c(c1)ncn2-c1cccc(F)c1)OCC	1	28*	-4	4	-1	-11
CCCCC(=O)OCC(=O)C1(O)Cc2c(O)c3c(c(O)c2C(OC2CC(NC(=O)C(F)(F)F)C(O)C(C)O2)C1)C(=O)c1c(OC)cccc1C3=O (configuration not stated)	13	40*	-5	23	33*	-22
CCCCNC(=O)C1(C)CCCCN1C(=O)c1ccc(C)c(F)c1 (configuration not stated)	1	-1	4	-4	0	2
N/C(=N\OC(=O)CSc1ccccc1)c1ccccn1	1	0	21*	-1	-4	9
S=C(Nc1cccc(Cl)c1Cl)NC1CCN(Cc2ccccc2)CC1	9	-2	0	9	-1	5
O=C(Nc1ccc(F)cc1)Nc1ccc(N2CCCC2)c(S(=O)(=O)Nc2ccccc2Cl)c1	12	29*	-12	18	3	-14
COc1cccc2c1OCC/C2=N\NC(=O)COc1ccccc1C	4	4	23*	-2	1	-4
Cc1ccc(S(=O)c2ccc([N+](=O)[O-])c3nonc23)cc1 (configuration not stated)	9	24	0	15	40*	-3
Cc1ccc(SC[C@H](C)CN2CC[C@H](C(C)(C)C)CCC2=O)cc1	-1	14	-1	17	0	-7
Cc1cc(C(=O)NC2CCCc3c2cnn3-c2ccc(C(C)(C)C)cc2)nn1C (configuration not stated)	12	35*	-9	20	-1	-16
CCN1/C(=C/c2ccc3cc(C)ccc3[n+]2CC)Sc2cc(C)c(C)cc21	13	41*	-7	31*	8	-19
COc1ccc(C2=NS(=O)(=O)N(C)C(C(=O)N3CCC(C(N)=O)CC3)=C2)cc1	1	3	-12	34*	2	-11
O=C(Nc1cccc(C(F)(F)F)c1)C(=O)N1CCCCC1	0	-7	8	5	1	20*
Cc1cnc(NC(=O)CSC(=S)N2CCOCC2)s1	3	-16	6	1	-1	5
CC1(C#CC[N+]2(C)CCCCC2)CCC2C(O1)c1ccccc1OC2(C)C (configuration not stated)	84*	88*	-30	79*	76*	-35
Cc1scc2c1N(C(=O)CN1CCN(C)CC1)c1ccccc1NC2=O	1	99*	-18	98*	-1	-18
SMILES	CHRM4 agonist	CHRM5 antagonist	CHRM4 PAM	CHRM4 antagonist	M5 ag	CHRM5 PAM
C=CC(O)(C#CCN(CC)CC)c1ccccc1 (configuration not stated)	1	15	-15	12	-6	-23
O=C(CNC(=O)c1cccs1)N/N=C/c1c(F)cccc1Cl	1	-8	2	-2	-2	5
CC(C)CCn1c(COc2ccccc2)nn(CCC#N)c1=S	1	16	-4	-1	-3	-6
CCOc1ccccc1N1CCN(CC(=O)Nc2ccccc2C(=O)NC2CC2)CC1	19	5	-4	-5	3	-21
C/C(CS(=O)(=O)c1ccc(Cl)c(Cl)c1)=N/NC(N)=S	3	5	-1	-5	-2	-2
C=CC[C@@H](CC(=O)OC(C)(C)C)C(=O)OC[C@H]1CCCN1C(=O)[C@@H](CC=C)CC(=O)N(CCO)Cc1ccccc1	7	9	-3	0	-2	-3
Cc1nn(C(C)C(=O)NCCc2ccco2)c(=O)c2nn(-c3ccccc3)c(C)c12 (configuration not stated)	15	21	51*	17	0	23*
COc1ccc(NC(=O)Nc2ccc3c(c2)N(C)C(=O)CS3)cc1Cl	22	31*	-15	17	9	-24
O=C(NCCN1CCN(c2cccc(Cl)c2)CC1)Nc1ccccc1	5	1	-13	2	-4	-7
O=C(C[n+]1cc(-c2ccc(F)cc2)n2c1CCC2)N1c2ccccc2Sc2ccccc21	1	97*	-17	81*	-8	-19
CC1Oc2ccccc2N(CC(=O)NCc2ccccc2)C1=O (configuration not stated)	4	9	23*	-11	0	2
O=C(NCC1CCCO1)c1ccc(NS(=O)(=O)c2ccccc2)cc1 (configuration not stated)	2	-5	9	-6	3	-3
Cc1ccccc1C1c2[nH]c3ccccc3c2CCN1CCCn1cccn1 (configuration not stated)	0	14	-43	61*	-17	-23
CCC(CC)CN1CCN=C1Nc1ccccc1	1	8	17	-1	-2	10
CCOC(=O)[C@@H]1[C@H]2COc3ccccc3[C@H]2N2C(=O)N(c3ccc(OC)cc3)C(=O)[C@]12C	1	-4	8	-9	0	12
OC1(c2cccs2)CN(c2ccc(Br)cc2)C2=[N+]1CCCS2 (configuration not stated)	0	20	-14	27*	-20	-28
Nc1ccccc1NC(=O)CCn1c(=S)[nH]c2ccccc2c1=O	2	16	9	-12	-3	-3
